Active and inactive are the calls of the source. The calls are words filed in the database; no cut-off is given here.
Columns and labels:
Toll-like receptor 2 = Toll-like receptor 2 (Mus musculus, UniProt Q9QUN7); experiment: Antagonist activity at TLR2 in mouse RAW264.7 cells assessed as PAM3CSK4-induced NO production measured after 24 hrs by Griess assay; format: cell-based
How it was run: (§1)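 RAW 264.7 cells in DMEM/10% FBS/pen-strep, 80,000 per well, preincubated 24 h at 37 °C, 5% CO2. Nonadherent cells removed, medium changed to plain DMEM. Cells co-treated with compound and 200 ng/mL Pam3CSK4 for 24 h. Nitrite in supernatant measured by modified Griess reagent (sulfanilic acid/phosphoric acid, then naphthylethylenediamine), read at OD560. Triplicate.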

[1] = target: Toll-like receptor 2 (Mus musculus) (UniProt Q9QUN7); experiment: Antagonist activity at TLR2 in mouse RAW264.7 cells assessed as PAM3CSK4-induced NO production at 150 uM measured after 24 hrs by Griess assay; format: cell-based; how it was run: as §1
Chain of Toll-like receptor 2 (Mus musculus) (Q9QUN7 whole entry): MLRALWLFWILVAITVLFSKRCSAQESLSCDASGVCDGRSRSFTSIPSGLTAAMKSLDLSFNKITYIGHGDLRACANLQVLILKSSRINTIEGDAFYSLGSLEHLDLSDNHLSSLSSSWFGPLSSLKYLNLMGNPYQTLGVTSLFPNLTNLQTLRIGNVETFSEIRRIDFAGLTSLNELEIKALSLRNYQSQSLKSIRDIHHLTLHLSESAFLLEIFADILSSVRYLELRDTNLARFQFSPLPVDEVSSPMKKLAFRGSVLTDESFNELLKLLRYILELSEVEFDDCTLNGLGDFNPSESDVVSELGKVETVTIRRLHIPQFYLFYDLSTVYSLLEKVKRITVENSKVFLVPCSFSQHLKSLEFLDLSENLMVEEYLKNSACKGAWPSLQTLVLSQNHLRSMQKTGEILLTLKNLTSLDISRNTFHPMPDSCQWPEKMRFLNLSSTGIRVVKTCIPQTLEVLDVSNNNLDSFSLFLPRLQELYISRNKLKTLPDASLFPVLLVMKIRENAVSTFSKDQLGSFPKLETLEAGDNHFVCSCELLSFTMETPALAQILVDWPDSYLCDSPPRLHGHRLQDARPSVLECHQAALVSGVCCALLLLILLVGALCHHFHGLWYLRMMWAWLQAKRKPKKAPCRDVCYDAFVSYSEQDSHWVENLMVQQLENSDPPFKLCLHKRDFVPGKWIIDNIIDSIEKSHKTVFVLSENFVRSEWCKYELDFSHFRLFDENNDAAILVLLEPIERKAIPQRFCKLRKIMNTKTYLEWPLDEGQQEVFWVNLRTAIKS

[2] = target: Toll-like receptor 2 (Homo sapiens) (UniProt O60603); experiment: Inhibition of TLR2 in human HEK-Blue hTLR2 cells assessed as suppression of PAM3CSK4-induced SEAP signaling after 24 hrs by quanti-blue assay; format: cell-based
Chain of Toll-like receptor 2 (Homo sapiens) (O60603 whole entry): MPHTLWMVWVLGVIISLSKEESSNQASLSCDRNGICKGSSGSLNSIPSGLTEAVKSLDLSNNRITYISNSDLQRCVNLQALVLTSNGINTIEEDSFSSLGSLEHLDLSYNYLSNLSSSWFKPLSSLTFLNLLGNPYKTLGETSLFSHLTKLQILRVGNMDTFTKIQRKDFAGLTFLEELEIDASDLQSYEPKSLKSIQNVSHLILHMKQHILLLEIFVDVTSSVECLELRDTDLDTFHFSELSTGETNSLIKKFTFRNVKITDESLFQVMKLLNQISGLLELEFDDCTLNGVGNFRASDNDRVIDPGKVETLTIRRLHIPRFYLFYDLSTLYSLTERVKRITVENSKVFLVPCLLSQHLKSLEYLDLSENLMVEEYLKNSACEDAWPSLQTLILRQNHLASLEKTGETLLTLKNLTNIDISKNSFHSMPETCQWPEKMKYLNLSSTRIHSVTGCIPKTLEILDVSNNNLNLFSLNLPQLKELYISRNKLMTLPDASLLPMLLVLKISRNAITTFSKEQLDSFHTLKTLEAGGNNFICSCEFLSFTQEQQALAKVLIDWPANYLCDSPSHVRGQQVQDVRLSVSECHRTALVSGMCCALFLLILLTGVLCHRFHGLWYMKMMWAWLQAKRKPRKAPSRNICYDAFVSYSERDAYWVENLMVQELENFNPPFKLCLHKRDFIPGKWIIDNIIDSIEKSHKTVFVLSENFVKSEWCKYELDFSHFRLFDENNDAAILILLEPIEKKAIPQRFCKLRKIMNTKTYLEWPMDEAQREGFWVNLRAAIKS
How it was run: (§2)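 HEK-Blue hTLR2 cells (human TLR2, CD14 and NF-κB/AP-1-driven SEAP reporter), 4×10^4 per well, grown 24 h in DMEM/10% FBS. Changed to plain DMEM with compound (0–100 µM) plus 20 ng/ml Pam3CSK4 (TLR1/2) or 20 ng/ml Pam2CSK4 (TLR2/6) for 24 h. Supernatant SEAP read with QUANTI-Blue at 37 °C, OD620 after 15–30 min. Mean ± SD of three independent experiments.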

[3] = target: Toll-like receptor 2 (Homo sapiens) (UniProt O60603); experiment: Inhibition of TLR2 in human PBMC cells assessed as PAM2CSK4-induced TLR2/6 heterodimerization formation by immunoprecipitation assay; format: cell-based
How it was run: (§3)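 Human PBMC, 10^6 cells/mL, given vehicle, Pam3CSK4 (50 ng/mL) or Pam2CSK4 (50 ng/mL) with compound for 24 h. Lysates incubated with anti-TLR2 overnight at 4 °C, then protein A agarose for 4 h. Beads washed three times and boiled in SDS buffer. Immunoprecipitates blotted for TLR1, TLR2, TLR6 and MyD88.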

[4] = target: Toll-like receptor 2 (Homo sapiens) (UniProt O60603); experiment: Inhibition of TLR2 in human PBMC cells assessed as PAM3CSK4-induced TLR1/2 heterodimerization formation by immunoprecipitation assay; format: cell-based; how it was run: as §3
[5] = target: Toll-like receptor 4 (Homo sapiens) (UniProt O00206); experiment: Inhibition of LPS-induced TLR4 activation in human HEK-Blue hTLR4 cells; format: cell-based
Chain of Toll-like receptor 4 (Homo sapiens) (O00206 whole entry): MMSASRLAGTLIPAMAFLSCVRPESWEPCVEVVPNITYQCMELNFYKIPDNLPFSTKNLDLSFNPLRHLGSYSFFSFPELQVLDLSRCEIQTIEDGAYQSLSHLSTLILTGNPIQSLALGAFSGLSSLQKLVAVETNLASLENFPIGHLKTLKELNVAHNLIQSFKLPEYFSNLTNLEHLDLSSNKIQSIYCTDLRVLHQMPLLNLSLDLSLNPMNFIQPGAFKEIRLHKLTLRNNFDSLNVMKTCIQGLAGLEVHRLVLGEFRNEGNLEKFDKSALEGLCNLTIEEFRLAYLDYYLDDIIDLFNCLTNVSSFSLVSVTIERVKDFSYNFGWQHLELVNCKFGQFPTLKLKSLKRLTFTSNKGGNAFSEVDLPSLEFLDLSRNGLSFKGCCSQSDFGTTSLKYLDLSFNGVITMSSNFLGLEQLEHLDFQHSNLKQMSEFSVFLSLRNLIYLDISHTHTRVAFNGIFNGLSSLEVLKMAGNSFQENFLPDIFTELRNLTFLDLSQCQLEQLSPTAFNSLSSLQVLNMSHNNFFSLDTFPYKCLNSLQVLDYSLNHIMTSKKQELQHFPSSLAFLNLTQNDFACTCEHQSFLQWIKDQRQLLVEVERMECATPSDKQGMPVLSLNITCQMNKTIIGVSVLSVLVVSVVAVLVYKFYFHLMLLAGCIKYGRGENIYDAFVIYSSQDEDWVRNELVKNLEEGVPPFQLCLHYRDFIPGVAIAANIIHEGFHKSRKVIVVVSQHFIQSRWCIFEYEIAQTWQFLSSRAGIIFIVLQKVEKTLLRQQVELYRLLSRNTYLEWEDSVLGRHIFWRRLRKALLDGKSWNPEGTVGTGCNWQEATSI
How it was run: (§4)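 HEK-Blue hTLR4 or hTLR3 reporter cells, 4×10^4 per well, grown 24 h, then switched to plain DMEM with compound (0–50 µM). Stimulant was 20 ng/ml LPS for hTLR4 and 20 µg/ml Poly:IC for hTLR3, for 24 h. Supernatant SEAP measured by QUANTI-Blue at OD620. Vehicle as negative control. Three independent experiments.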

TLR2/TLR6 (Homo sapiens) = TLR2/TLR6 (Homo sapiens) (UniProt O60603+Q9Y2C9); experiment: Inhibition of PAM2CSK4-induced TLR2/6 activation in human HEK-Blue hTLR2 cells; format: cell-based; how it was run: as §2
[6] = Inhibition of PAM3CSK4-induced TLR2 expression in human HEK-Blue Htlr2 cells at 12.5 uM by Western blot analysis relative to control; format: functional; settings: HEK-Blue hTLR2, read-out: INH
How it was run: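 HEK-Blue hTLR2 cells, 1.5×10^6 per well, grown 24 h, then in plain DMEM with compound and 50 ng/mL Pam3CSK4 for 24 h. Lysed in RIPA/PMSF. Equal lysate amounts run on SDS-PAGE and transferred to nitrocellulose. Blocked in 5% milk, probed overnight at 4 °C with anti-TLR2, then HRP secondary.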

[7] = target: Toll-like receptor 3 (Homo sapiens) (UniProt O15455); experiment: Inhibition of Poly:IC-induced TLR3 activation in human HEK-Blue hTLR3 cells; format: cell-based; how it was run: as §4
Chain of Toll-like receptor 3 (Homo sapiens) (O15455 whole entry): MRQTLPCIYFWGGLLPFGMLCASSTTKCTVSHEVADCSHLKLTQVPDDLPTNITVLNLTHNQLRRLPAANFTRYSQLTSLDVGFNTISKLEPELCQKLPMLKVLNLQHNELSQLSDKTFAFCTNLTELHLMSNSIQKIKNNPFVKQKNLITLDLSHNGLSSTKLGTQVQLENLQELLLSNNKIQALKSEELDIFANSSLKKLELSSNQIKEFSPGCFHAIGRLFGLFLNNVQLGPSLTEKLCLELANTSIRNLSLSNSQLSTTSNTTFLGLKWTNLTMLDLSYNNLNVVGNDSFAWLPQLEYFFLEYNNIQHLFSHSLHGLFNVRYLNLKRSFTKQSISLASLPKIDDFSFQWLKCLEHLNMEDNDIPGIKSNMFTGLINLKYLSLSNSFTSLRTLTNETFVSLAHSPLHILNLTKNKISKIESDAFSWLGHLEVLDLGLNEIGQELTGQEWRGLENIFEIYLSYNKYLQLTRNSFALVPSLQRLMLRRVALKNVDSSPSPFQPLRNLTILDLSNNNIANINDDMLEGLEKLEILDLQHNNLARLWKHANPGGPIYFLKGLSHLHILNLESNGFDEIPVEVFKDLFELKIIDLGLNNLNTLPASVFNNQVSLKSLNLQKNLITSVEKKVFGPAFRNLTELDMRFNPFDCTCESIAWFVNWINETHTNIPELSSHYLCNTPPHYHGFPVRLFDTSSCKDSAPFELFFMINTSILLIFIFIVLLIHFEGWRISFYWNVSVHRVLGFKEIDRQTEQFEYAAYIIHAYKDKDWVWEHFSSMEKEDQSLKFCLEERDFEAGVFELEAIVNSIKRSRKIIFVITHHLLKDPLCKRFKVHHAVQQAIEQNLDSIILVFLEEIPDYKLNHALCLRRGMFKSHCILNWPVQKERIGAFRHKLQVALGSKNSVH

[8] = target: Toll-like receptor 2 (Homo sapiens) (UniProt O60603); experiment: Inhibition of TLR2 in human HEK-Blue hTLR2 cells assessed as suppression of PAM3CSK4-induced SEAP signaling at 25 uM after 24 hrs by quanti-blue assay relative to control; format: cell-based; how it was run: as §2
[9] = target: Toll-like receptor 1/2 (Homo sapiens) (UniProt O60603+Q15399); experiment: Inhibition of PAM3CSK4-induced TLR1/2 activation in human HEK-Blue hTLR2 cells; format: cell-based; how it was run: as §2
[10] = target: Toll-like receptor 2 (Mus musculus) (UniProt Q9QUN7); experiment: Inhibition of TLR2 in mouse RAW264.7 cells assessed as decrease in PAM3CSK4 induced TNF-alpha expression measured after 24 hrs by ELISA; format: cell-based
How it was run: (§5)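 RAW 264.7 cells or human PBMC, 1×10^6 per well in DMEM/10% FBS/pen-strep, treated with compound plus 50 ng/ml Pam3CSK4 for 24 h at 37 °C. Supernatants frozen at −80 °C. TNF-α measured by sandwich ELISA against recombinant standards, triplicate samples. Mean ± SD, three independent experiments.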

[11] = target: Toll-like receptor 2 (Homo sapiens) (UniProt O60603); experiment: Inhibition of TLR2 in human PBMC cells assessed as PAM2CSK4-induced TLR2/Myd88 heterodimerization formation by immunoprecipitation assay; format: cell-based; how it was run: as §3
[12] = target: Toll-like receptor 2 (Mus musculus) (UniProt Q9QUN7); experiment: Inhibition of TLR2 in mouse RAW264.7 cells assessed as decrease in PAM3CSK4 induced TNF-alpha expression at 25 uM measured after 24 hrs by ELISA relative to control; format: cell-based; how it was run: as §5
RAW264.7 = experiment: Cytotoxicity against mouse RAW264.7 cells assessed as effect on cell viability at 6.25 to 100 uM cotreated with PAM3CSK4 measured after 24 hrs by MTT assay; format: cell-based; settings: raw264.7, 24 h
How it was run: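 RAW 264.7 cells, 80,000 per well, grown 24 h in DMEM/10% FBS/pen-strep. Medium then switched to plain DMEM containing compound plus Pam3CSK4 (final 200 ng/ml) for 24 h. MTT (5 mg/ml stock in PBS) added for 4 h, formazan dissolved in DMSO, absorbance read at 450 nm.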

[13] = target: Toll-like receptor 2 (Homo sapiens) (UniProt O60603); experiment: Inhibition of TLR2 in human PBMC cells assessed as decrease in PAM3CSK4 induced TNF-alpha expression at 12.5 uM measured after 24 hrs by ELISA relative to control; format: cell-based; how it was run: as §5
[14] = target: Toll-like receptor 2 (Homo sapiens) (UniProt O60603); experiment: Inhibition of TLR2 in human PBMC cells assessed as PAM3CSK4-induced TLR2/Myd88 heterodimerization formation by immunoprecipitation assay; format: cell-based; how it was run: as §3
[15] = target: Toll-like receptor 2 (Homo sapiens) (UniProt O60603); experiment: Inhibition of TLR2 in human THP1 assessed as decrease in PAM3CSK4 induced TNF-alpha expression measured after 4 hrs by ELISA

Chain of Toll-like receptor 2 (Q9QUN7 whole entry): as the sequence (Q9QUN7 whole entry) above

| Structure (SMILES) | IC50 (Toll-like receptor 2) | also measured |
| --- | --- | --- |
| C#CCSC[C@H](NC(=O)c1cc(OC)c(OC)c(OC)c1)C(=O)OC | 53.2 µM |  |
| N[C@@H](CSCc1ccc(F)cc1)C(=O)O |  | Activity [1]: inactive |
| O=C(O)c1cc(O)c(O)c(O)c1 [GALLIC ACID] | 69.3 µM |  |
| COC(=O)[C@H](CSCc1ccccc1)NC(=O)c1cc(OC)c(OC)c(OC)c1 | 32.6 µM |  |
| C=CCSC[C@H](NC(=O)c1cc(O)cc(O)c1)C(=O)OC | 58.5 µM |  |
| C=CCCSC[C@H](NC(=O)c1cc(OC)c(OC)c(OC)c1)C(=O)OC | 27.3 µM |  |
| COC(=O)[C@H](CSCc1ccccc1)NC(=O)c1cc(O)c(O)c(O)c1 | 60.7 µM |  |
| COc1cc(C(=O)O)cc(OC)c1OC [3,4,5-TRIMETHOXYBENZOIC ACID] | 53.8 µM |  |
| C=CCCSC[C@H](N)C(=O)O |  | Activity [1]: inactive |
| O=C(O)c1ccc(O)cc1 [PARABEN] | 118 µM |  |
| C=CCCSC[C@H](NC(=O)c1cc(O)cc(O)c1)C(=O)OC | 35.8 µM |  |
| C=CCCCSC[C@H](N)C(=O)OC | 31.3 µM |  |
| C#CCSC[C@H](N)C(=O)O |  | Activity [1]: inactive |
| C=CCSC[C@H](NC(=O)c1ccc(O)cc1)C(=O)OC | 40.5 µM |  |
| C=CCSC[C@H](N)C(=O)O |  | Activity [1]: inactive; inhibition [2]: inactive |
| COC(=O)[C@H](CSCc1ccc(F)cc1)NC(=O)c1ccc(O)cc1 | 37.3 µM |  |
| N[C@@H](CSCc1ccccc1)C(=O)O |  | Activity [1]: inactive |
| C=CCCCSC[C@H](NC(=O)c1cc(O)c(O)c(O)c1)C(=O)OC | 39.2 µM |  |
| C=CCCCSC[C@H](N)C(=O)O |  | Activity [1]: inactive |
| C=CCCCSC[C@H](NC(=O)c1cc(OC)c(OC)c(OC)c1)C(=O)OC | 22.5 µM | inhibition [3]: Active; inhibition [4]: Active; inhibition [5]: inactive; inhibition (TLR2/TLR6 (Homo sapiens)): Active; inhibition at 12.5 µM [6]: > 90%; inhibition [7]: inactive; inhibition [8]: 50%; inhibition [2]: Dose-dependent effect; inhibition [9]: Active; inhibition [10]: Dose-dependent effect; inhibition [11]: Active; inhibition [12]: 50%; Activity (RAW264.7): Non-Toxic; inhibition [13]: > 95%; inhibition [14]: Active; inhibition [15]: Active |
| C#CCSC[C@H](NC(=O)c1cc(O)c(O)c(O)c1)C(=O)OC | 71.5 µM |  |
| O=C(O)c1cc(O)cc(O)c1 [3,5-DIHYDROXYBENZOIC ACID] | 117 µM |  |

Further lines, with some results ahead:

| IC50 (Toll-like receptor 2) | Structure (SMILES) | also measured |
| --- | --- | --- |
| 41.8 µM | C#CCSC[C@H](NC(=O)c1cc(O)cc(O)c1)C(=O)OC |  |
| 45.5 µM | C=CCCSC[C@H](N)C(=O)OC |  |
| 54.4 µM | C=CCSC[C@H](N)C(=O)OC |  |
| 54.9 µM | C=CCCSC[C@H](NC(=O)c1ccc(O)cc1)C(=O)OC |  |
| 50.2 µM | COC(=O)[C@H](CSCc1ccc(F)cc1)NC(=O)c1cc(O)c(O)c(O)c1 |  |
| 28.6 µM | COC(=O)[C@H](CSCc1ccc(F)cc1)NC(=O)c1cc(OC)c(OC)c(OC)c1 |  |
| 54.8 µM | C#CCSC[C@H](NC(=O)c1ccc(O)cc1)C(=O)OC |  |
| 50.5 µM | COC(=O)[C@H](CSCc1ccccc1)NC(=O)c1cc(O)cc(O)c1 |  |
| 52.1 µM | C=CCSC[C@H](NC(=O)c1cc(O)c(O)c(O)c1)C(=O)OC |  |
| 57.7 µM | C=CCCSC[C@H](NC(=O)c1cc(O)c(O)c(O)c1)C(=O)OC |  |
| 53 µM | C=CCCCSC[C@H](NC(=O)c1ccc(O)cc1)C(=O)OC |  |
| 99.6 µM | COC(=O)[C@@H](N)CSCc1ccc(F)cc1 |  |
| 117 µM | COC(=O)[C@@H](N)CSCc1ccccc1 |  |
| 52.1 µM | COC(=O)[C@H](CSCc1ccccc1)NC(=O)c1ccc(O)cc1 |  |
| 57.7 µM | C=CCCCSC[C@H](NC(=O)c1cc(O)cc(O)c1)C(=O)OC |  |
| 38.3 µM | COC(=O)[C@H](CSCc1ccc(F)cc1)NC(=O)c1cc(O)cc(O)c1 |  |
| 94.4 µM | C#CCSC[C@H](N)C(=O)OC |  |
| 49.3 µM | C=CCSC[C@H](NC(=O)c1cc(OC)c(OC)c(OC)c1)C(=O)OC |  |
